Source: ChEMBL document CHEMBL1800057, “Discovery of dual inducible/neuronal nitric oxide synthase (iNOS/nNOS) inhibitor development candidate 4-((2-cyclobutyl-1H-imidazo[4,5-b]pyrazin-1-yl)methyl)-7,8-difluoroquinolin-2(1H)-one (KD7332) part 2: identification of a novel, potent, and selective series of benzimidazole-quinolinone …” (J Med Chem, 2010)
The source made the active and inactive calls.

What was measured:
[1] = tested on: Rhesus monkey; assay: Inhibition of capsaicin-induced thermal hyperalgesia in rhesus monkey model; format: functional, organism-based; conditions: Macaca mulatta
[2] = species: Homo sapiens; assay: Ratio of IC50 for human nNOS to EC50 for human iNOS
[3] = tested on: Mus musculus; assay: Antiallodynic activity against von Frey hair mechanically stimulated neuropathic pain in mouse Chung model of neuropathic pain assessed as attenuation of tactile allodynia at 30 mg/kg, po bid for 4 days; format: functional, organism-based; design: dose 30 mg/kg
Outline: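 Spinal nerve ligation in mice under isoflurane (5% induction, 2-3% maintenance). Von Frey filaments pressed on the paw for up to 10 s. 50% withdrawal threshold derived by Dixon's up-down method. Only mice with baseline thresholds of ~0.2-0.3 g between 5 and 10 days post-surgery were included. Dosing was oral.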

[4] = tested on: Mus musculus; assay: Antiallodynic activity against von Frey hair mechanically stimulated neuropathic pain in mouse Chung model of neuropathic pain assessed as attenuation of tactile allodynia at 30 mg/kg, po; format: functional, organism-based; design: dose 30 mg/kg
Outline: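 Spinal nerve ligation (Chung) surgery done under isoflurane anaesthesia (5% induction, 2-3% maintenance). Only mice with baseline 50% withdrawal threshold ~0.2-0.3 g at days 5-10 after surgery were included. Von Frey filaments applied for 10 s each; 50% threshold calculated by Dixon up-down method. Compound given po at 30 mg/kg, and also 30 mg/kg BID for four days.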

[5] = species: Homo sapiens; assay: Ratio of IC50 for human eNOS to EC50 for human iNOS
[6] = AUC in mouse at 3 mg/kg, iv and 10 mg/kg, po; format: ADME, organism-based; conditions: plasma
[7] = target: T1, Nitric oxide synthase 1 (Homo sapiens, UniProt P29475); assay: Inhibition of human nNOS expressed in HEK293 cells assessed as inhibition ionomycin induced nitric oxide production incubated for 24 hrs measured after 18 hrs of ionomycin challenge using 2,3-diaminonaphthalene by fluorescence assay; format: cell-based
T1 sequence (P29475 whole entry): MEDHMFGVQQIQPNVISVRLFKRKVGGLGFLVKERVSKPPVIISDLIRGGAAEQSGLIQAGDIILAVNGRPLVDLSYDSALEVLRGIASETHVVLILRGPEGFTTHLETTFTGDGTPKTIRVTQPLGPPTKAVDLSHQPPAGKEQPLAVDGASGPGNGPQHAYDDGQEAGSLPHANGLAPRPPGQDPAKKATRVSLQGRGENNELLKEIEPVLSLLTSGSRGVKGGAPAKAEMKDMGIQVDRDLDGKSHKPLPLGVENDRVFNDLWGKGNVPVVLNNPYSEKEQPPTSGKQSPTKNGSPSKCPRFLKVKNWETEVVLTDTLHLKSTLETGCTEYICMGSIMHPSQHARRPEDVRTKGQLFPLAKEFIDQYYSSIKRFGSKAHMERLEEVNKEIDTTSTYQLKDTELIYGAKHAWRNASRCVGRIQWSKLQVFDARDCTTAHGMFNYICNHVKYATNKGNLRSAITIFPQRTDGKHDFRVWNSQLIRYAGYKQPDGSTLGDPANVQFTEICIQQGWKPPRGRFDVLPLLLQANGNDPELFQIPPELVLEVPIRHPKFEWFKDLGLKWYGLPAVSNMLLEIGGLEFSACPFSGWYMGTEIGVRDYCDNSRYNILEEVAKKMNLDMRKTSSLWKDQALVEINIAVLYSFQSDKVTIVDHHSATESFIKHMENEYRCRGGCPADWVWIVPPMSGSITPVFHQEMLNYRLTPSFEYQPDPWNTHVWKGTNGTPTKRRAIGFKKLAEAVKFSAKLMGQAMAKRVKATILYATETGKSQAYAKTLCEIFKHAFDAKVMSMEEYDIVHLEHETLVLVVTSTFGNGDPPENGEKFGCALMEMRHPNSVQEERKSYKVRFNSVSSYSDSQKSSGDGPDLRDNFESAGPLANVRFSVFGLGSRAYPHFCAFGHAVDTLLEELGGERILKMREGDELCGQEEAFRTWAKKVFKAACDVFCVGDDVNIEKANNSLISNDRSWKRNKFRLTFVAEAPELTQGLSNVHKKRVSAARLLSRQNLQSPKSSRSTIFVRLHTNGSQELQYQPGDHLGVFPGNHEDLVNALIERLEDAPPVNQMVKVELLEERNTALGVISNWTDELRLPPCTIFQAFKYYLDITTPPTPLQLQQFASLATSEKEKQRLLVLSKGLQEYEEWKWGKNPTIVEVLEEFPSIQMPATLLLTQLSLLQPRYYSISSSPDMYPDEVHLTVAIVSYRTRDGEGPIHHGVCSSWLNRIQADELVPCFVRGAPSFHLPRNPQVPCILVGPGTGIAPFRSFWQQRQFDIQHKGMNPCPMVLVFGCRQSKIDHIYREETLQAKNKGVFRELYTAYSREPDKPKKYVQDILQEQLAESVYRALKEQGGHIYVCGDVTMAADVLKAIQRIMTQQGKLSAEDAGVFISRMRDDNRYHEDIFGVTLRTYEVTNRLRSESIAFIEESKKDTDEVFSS
Outline: (§1)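 HEK293 cells transfected for 4 h at 37 °C with human nNOS (10 μg) or human eNOS (15 μg) plasmid (Fugene 6, 3:1). Cells replated at 5e5 cells/mL and dosed with compound at once; SEITU (100 μM final) as positive control. After 24 h, cells activated with A23187 (83 nM final) for eNOS or ionomycin (30 μM final) for nNOS. NO read 18 h later as nitrite-DAN fluorescence.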

[8] = Half life in mouse at 10 mg/kg, po; format: ADME, organism-based; design: dose 10 mg/kg, route oral; conditions: in vivo
[9] = Cmax in mouse at 3 mg/kg, iv and 10 mg/kg, po; format: ADME, organism-based; conditions: in vivo
[10] = Oral bioavailability in mouse at 10 mg/kg; format: ADME, organism-based; conditions: in vivo
[11] = Plasma clearance in mouse at 3 mg/kg, iv and 10 mg/kg, po; format: ADME, organism-based
[12] = target: Nitric oxide synthase, inducible (Homo sapiens, UniProt P35228); assay: Inhibition of human iNOS expressed in HEK293 cells assessed as inhibition of nitric oxide production after 18 hrs using 2,3-diaminonaphthalene by fluorescence assay; format: cell-based
Sequence of Nitric oxide synthase, inducible (Homo sapiens, UniProt P35228) (P35228 whole entry): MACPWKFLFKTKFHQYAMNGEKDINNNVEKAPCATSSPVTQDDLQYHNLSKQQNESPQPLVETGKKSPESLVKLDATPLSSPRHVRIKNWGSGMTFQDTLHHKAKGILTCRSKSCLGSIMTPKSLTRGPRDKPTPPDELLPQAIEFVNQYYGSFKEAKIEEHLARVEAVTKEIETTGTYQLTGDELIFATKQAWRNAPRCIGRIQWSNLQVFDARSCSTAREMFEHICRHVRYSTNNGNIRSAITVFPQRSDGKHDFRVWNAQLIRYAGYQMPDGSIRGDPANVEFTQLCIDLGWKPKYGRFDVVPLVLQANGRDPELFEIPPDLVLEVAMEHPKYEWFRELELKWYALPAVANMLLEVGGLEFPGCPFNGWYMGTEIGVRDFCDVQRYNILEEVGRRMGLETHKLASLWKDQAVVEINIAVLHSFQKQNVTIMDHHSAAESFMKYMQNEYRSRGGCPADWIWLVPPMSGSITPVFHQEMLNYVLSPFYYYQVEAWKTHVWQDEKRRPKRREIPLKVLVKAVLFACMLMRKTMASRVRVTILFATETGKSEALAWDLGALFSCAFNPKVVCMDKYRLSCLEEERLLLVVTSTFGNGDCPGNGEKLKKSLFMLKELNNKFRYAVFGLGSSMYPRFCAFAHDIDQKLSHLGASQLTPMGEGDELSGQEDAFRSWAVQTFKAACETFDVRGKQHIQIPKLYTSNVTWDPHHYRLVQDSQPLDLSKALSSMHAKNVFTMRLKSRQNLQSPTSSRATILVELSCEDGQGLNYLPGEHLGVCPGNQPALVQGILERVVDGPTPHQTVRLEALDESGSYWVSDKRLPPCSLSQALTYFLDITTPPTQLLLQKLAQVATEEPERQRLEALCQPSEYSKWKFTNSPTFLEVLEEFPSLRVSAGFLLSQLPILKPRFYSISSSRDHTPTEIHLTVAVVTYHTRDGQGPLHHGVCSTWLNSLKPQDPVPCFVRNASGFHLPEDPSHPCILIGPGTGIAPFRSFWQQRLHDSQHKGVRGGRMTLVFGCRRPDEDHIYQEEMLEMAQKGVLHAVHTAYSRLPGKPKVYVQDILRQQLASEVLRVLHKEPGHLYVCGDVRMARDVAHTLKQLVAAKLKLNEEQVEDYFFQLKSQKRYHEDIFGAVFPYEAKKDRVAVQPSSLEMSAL
Outline: (§2)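 HEK293 cells grown to ~70% confluence in DMEM/10% FBS with pen/strep, transiently transfected with 10 μg human or murine iNOS plasmid plus Fugene 6 for 4 h at 37 °C, 10% CO2. Cells replated at 5e5 cells/mL and dosed with compound at once; 1400W (100 μM final) as positive control. After 18 h, DAN (10 μg/mL final) in HCl (0.1 N final) added for 20 min at room temperature. Fluorescence read after NaOH (0.12 N final).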

[13] = tested on: Liver; assay: Half life in mouse liver microsomes assessed as formation of oxidation product and glucuronide conjugate; format: ADME, Microsome
Outline: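 Mouse liver microsomes run under combined phase I oxidation and phase II glucuronide conjugation; half-life reported in minutes.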

[14] = target: T2, Nitric oxide synthase 3 (Homo sapiens, UniProt P29474); assay: Inhibition of human eNOS expressed in HEK293 cells assessed as inhibition A23187 induced nitric oxide production incubated for 24 hrs measured after 18 hrs of […] challenge using 2,3-diaminonaphthalene by fluorescence assay; format: cell-based; outline: as §1
T2 sequence (P29474 whole entry): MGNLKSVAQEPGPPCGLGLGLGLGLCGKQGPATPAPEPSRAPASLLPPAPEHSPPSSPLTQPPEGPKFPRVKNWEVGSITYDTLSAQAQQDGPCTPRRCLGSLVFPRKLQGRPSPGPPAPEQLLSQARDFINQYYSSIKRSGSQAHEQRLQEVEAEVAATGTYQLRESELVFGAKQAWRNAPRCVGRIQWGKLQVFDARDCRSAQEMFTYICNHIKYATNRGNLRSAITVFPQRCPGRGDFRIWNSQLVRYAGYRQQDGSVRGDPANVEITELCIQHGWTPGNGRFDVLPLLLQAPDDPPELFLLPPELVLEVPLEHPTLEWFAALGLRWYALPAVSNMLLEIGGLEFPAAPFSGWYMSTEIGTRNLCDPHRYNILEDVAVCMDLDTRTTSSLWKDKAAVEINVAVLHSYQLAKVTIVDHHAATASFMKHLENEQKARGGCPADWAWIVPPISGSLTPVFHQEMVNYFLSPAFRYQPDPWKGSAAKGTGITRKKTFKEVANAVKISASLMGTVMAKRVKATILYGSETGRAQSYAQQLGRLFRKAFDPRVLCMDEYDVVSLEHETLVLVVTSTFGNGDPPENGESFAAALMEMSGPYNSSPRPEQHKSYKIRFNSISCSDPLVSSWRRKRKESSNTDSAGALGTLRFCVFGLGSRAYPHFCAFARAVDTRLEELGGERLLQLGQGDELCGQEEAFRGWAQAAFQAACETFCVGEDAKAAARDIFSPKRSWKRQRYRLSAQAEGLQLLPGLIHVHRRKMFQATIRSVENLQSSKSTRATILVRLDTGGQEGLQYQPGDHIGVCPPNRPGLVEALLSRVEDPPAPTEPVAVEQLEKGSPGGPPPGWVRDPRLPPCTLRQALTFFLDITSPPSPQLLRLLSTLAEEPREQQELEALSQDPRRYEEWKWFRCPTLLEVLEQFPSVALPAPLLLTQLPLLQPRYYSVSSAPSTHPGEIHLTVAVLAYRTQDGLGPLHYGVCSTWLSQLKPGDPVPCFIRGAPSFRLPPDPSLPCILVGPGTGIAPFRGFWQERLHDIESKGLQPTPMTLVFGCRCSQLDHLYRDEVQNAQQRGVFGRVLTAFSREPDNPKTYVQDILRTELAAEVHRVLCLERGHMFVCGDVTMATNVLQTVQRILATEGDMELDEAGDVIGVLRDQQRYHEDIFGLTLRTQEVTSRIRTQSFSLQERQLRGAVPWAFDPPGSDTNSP

[15] = Volume of distribution at steady state in mouse at 3 mg/kg, iv and 10 mg/kg, po; format: ADME, organism-based; conditions: in vivo, read-out: Vdss
[16] = tested on: Mus musculus; assay: Inhibition of LPS-induced iNOS activation in BALB/c mouse assessed as plasma nitrate levels at 30 mg/kg administered via oral gavage before LPS challenge measured after 6 to 8 hrs using 2,3-diaminonaphthalene by fluorescence assay relative to control; format: functional
Outline: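 Male BALB/c mice dosed by oral gavage (90% PEG/5% Tween 80/5% PVP + 0.5% w/v CMC) immediately before LPS (10 mg/kg ip in 0.9% NaCl). Mice killed at 6 h. EDTA plasma analysed for nitrate and drug levels; nitrite measured by DAN fluorescence.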

[17] = target: T3, Nitric oxide synthase, inducible (Mus musculus, UniProt P29477); assay: Inhibition of mouse iNOS expressed in HEK293 cells assessed as inhibition of nitric oxide production after 18 hrs using 2,3-diaminonaphthalene by fluorescence assay; format: cell-based; outline: as §2
T3 sequence (P29477 whole entry): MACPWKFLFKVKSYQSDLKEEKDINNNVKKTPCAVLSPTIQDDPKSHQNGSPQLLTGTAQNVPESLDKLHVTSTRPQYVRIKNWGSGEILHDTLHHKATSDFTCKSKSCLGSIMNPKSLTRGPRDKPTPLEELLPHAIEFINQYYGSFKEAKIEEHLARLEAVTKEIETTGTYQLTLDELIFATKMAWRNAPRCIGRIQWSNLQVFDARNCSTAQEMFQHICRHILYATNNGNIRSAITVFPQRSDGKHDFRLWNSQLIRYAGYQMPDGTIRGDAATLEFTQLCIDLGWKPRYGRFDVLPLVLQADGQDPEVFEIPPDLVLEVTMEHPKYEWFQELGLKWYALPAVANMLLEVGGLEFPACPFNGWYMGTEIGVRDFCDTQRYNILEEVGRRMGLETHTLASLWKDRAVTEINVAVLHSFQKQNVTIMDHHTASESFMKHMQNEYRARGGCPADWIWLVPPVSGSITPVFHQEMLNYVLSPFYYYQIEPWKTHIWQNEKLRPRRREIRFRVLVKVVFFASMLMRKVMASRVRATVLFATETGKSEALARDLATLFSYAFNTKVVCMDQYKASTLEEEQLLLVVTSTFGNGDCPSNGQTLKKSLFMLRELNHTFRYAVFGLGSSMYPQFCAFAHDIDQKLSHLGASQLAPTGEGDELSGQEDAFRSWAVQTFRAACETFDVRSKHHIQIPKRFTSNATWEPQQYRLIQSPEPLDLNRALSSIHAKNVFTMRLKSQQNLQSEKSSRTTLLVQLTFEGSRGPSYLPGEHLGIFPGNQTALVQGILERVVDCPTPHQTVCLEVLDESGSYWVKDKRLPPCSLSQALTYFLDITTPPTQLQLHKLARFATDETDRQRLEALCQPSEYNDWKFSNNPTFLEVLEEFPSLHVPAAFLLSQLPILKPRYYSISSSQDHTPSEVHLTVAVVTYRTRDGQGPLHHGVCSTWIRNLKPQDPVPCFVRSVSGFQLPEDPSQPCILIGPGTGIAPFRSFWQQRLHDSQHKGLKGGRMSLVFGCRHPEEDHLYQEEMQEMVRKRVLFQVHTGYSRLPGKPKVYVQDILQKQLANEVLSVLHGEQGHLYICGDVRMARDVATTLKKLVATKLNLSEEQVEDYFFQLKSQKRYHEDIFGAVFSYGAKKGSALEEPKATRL

[18] = Half life in mouse at 3 mg/kg, iv and 10 mg/kg, po; conditions: in vivo
[19] = target: T4, Nitric oxide synthase 3 (Homo sapiens) (UniProt P29474); assay: Inhibition of human eNOS expressed in HEK293 cells assessed as inhibition A23187 induced nitric oxide production at 100 uM incubated for 24 hrs measured after 18 hrs of […] challenge using 2,3-diaminonaphthalene by fluorescence assay; format: cell-based
T4 sequence (whole entry): T2 sequence (P29474 whole entry)

[20] = target: T1, Nitric oxide synthase 1; assay: Inhibition of human nNOS expressed in HEK293 cells assessed as inhibition ionomycin induced nitric oxide production at 100 uM incubated for 24 hrs measured after 18 hrs of ionomycin challenge using 2,3-diaminonaphthalene by fluorescence assay; format: cell-based
[21] = tested on: Mus musculus; assay: Antinociceptive activity against formalin-induced pain in mouse assessed as attenuation of nocifensive phase 2 behaviors during phase 2 (25 to 45 mins post formalin injection) administered via oral gavage 30 mins before to formalin challenge; format: functional
Outline: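 Mice were given compound by oral gavage in PEG/Tween 80/PVP + CMC vehicle 30 min before 20 μL of 5% formalin was injected into the left hind paw. Paw flinching, licking and biting were timed in 5 min bins by a single observer. Read-out was time in nociceptive behaviour at 25-45 min. Mean ± SE, n = 5-6, one-way ANOVA with post hoc tests.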

[22] = tested on: Mus musculus; assay: Antiallodynic activity against von Frey hair mechanically stimulated neuropathic pain in mouse Chung model of neuropathic pain assessed as attenuation of tactile allodynia at 300 mg/kg, po; format: functional, organism-based; design: dose 300 mg/kg
[23] = tested on: Mus musculus; assay: Neurotoxicity in C57Bl/6j mouse assessed as inability to maintain equilibrium on rotarod up to 1000 mg/kg, po determined 1 to 3 hrs postdose by rotarod test; format: toxicity, organism-based; design: dose 1000 mg/kg, route oral; conditions: in vivo
Outline: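 Male C57Bl/6j mice were acclimated to the rotarod at 4 rpm, then given two training sessions on an accelerating rod (4-40 rpm over 300 s). Only mice with latencies >60 s were kept. After oral dosing, latency to fall from the accelerating rod was recorded at 1, 2 and 3 h.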

Compound | Ratio EC50 [2] | Activity [3] | Ratio EC50 [5] | EC50 [7] | EC50 [12] | t1/2 [13] | EC50 [14] | further results
O=c1cc(Cn2c(C3CCC3)nc3nccnc32)c2ccc(F)c(F)c2[nH]1 | 3.3 | Active | 180 |  |  |  |  | inhibition [1]: Active; Activity [4]: Active
CN1CC[C@]23c4c5ccc(O)c4O[C@H]2[C@@H](O)C=C[C@H]3[C@H]1C5 |  | Active |  |  |  |  |  | 
Cc1ncsc1-c1nc2ccccc2n1Cc1cc(=O)[nH]c2c(F)c(F)ccc12 | 0.8 |  | 3.8 | 1500 nM | 1.8 µM | 98 min | 6.8 µM | AUC [6]: 5670 ng·h/mL; half-life [8]: 186 min; Cmax [9]: 3800 ng/mL; bioavailability [10]: 39%; clearance [11]: 12 mL/min/kg; Vd [15]: 1.2 L/kg; inhibition in vivo at 30 mg/kg [16]: 30%; EC50 [17]: 10.3 µM; half-life [18]: 138 min
CC(C)(C)c1nc2ccccc2n1Cc1cc(=O)[nH]c2c(F)c(F)ccc12 | > 2 |  | > 2 | > 100000 nM | 48 µM | > 120 min | > 100 µM | inhibition [19]: < 50%; inhibition [20]: < 50%
NCC1(CC(=O)O)CCCCC1 [GABAPENTIN] |  |  |  |  |  |  |  | ED50 [21]: 110 mg/kg; Activity [22]: Active; Activity [23]: Dose-dependent effect
